According to the RNAGym collection of RNA variant scans (doi:10.1126/science.aae0568):
Variants at the floor of the assay were thinned out.

B1: tRNA (parent)
chain: GUUCCGUUGGCGUAAUGGUAACGCGUCUCCCUCCUAAGGAGAAGACUGCGGGUUCGAGUCCCGUACGGAACG

Variants of: B1
Test: yeast fitness relative to wild type (ratio to wild type); higher = fitter; tRNA-Arg(CCU), competitive growth, 37 C, YPD
Outline: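 Start and end populations of a pooled competition were compared by 100-nucleotide paired-end sequencing of gene amplicons. The Saccharomyces cerevisiae strains carried tRNA-Arg(CCU) gene variants at the native genomic locus, synthesised with a 3% per-site mutation rate at 69 sites, and competed in YPD at 37°C for 24 hours in six parallel replicates. Darwinian fitness relative to wild type was based on the change in genotype frequencies. Genotypes required ≥ 100 starting reads, and estimates < 0.5 were set to 0.5.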

Compared with U7A G23A C24U U35A C60A A69C, U7A G23A C24U U35A C60A A69U is lower in yeast fitness: 0.706 for the first, ≤ 0.5 for the second.

Going from U7A G23A C29A to U7A G23A C29A C55A, the yeast fitness falls from 0.531 to ≤ 0.5.

Going from U7A G23A C29A C61U to U7A G23A C30U C33A G41C A42U, the yeast fitness falls from 0.573 to ≤ 0.5.

U7A G23A C60A and U7A G23A C62U cannot be ordered by yeast fitness: ≤ 0.5 for the first, ≤ 0.5 for the second.

Going from U7A G23C to U7A G23C C31G C33U A42G G52C G58C, the yeast fitness falls from 0.519 to ≤ 0.5.

U7A G23C C33G A42G C46U U64C and U7A G23C C34G U35G A40U A70C cannot be ordered by yeast fitness: ≤ 0.5 for the first, ≤ 0.5 for the second.

Compared with U7A G23C C49G, U7A G23C C49G C66A is lower in yeast fitness: 0.566 for the first, ≤ 0.5 for the second.

Going from U7A G25A A65U to U7A G38A, the yeast fitness falls from 0.765 to 0.695.

Going from U7A G38A A43U to U7A G38C A70G, the yeast fitness falls from 0.53 to ≤ 0.5.

Compared with U7A G39A C49A, U7A G39C is higher in yeast fitness: ≤ 0.5 for the first, 0.608 for the second.

U7A G39C A45G and U7A G39C C46G C49U C62U cannot be ordered by yeast fitness: ≤ 0.5 for the first, ≤ 0.5 for the second.

Going from U7A G39C C55A to U7A G41C, the yeast fitness falls from 0.723 to 0.684.

U7A G41C G63C A65U and U7A G41C U54A C62U A70U cannot be ordered by yeast fitness: ≤ 0.5 for the first, ≤ 0.5 for the second.

Compared with U7A G44C A45U, U7A G44C C49U C61A C62U C66U is lower in yeast fitness: 0.503 for the first, ≤ 0.5 for the second.

First: U7A G48A
Second: U7A G48A U59C C61A G63A
The yeast fitness of the first is higher: 0.99 for the first, ≤ 0.5 for the second.

First: U7A G50C
Second: U7A G50C U53C C55U
The yeast fitness of the first is higher: 0.684 for the first, ≤ 0.5 for the second.

Going from U7A G50U to U7A G51A, the yeast fitness falls from 0.69 to 0.652.

Going from U7A G51C to U7A G51C G56C C61A, the yeast fitness falls from 0.553 to ≤ 0.5.

Going from U7A G52C to U7A G56C C66U, the yeast fitness falls from 0.55 to ≤ 0.5.

First: U7A G58C
Second: U7A G67A
The yeast fitness of the first is higher: 0.918 for the first, 0.781 for the second.

First: U7A G67C
Second: U7A G68C
The yeast fitness of the first is lower: 0.669 for the first, 0.811 for the second.

First: U7A U8A G10C C27G C34G
Second: U7A U8A G10C C27G C34G C55U
The yeast fitness of the first is higher: 0.564 for the first, 0.527 for the second.

U7A U8A G10C C27G C34G C55U A57G and U7A U8A G10C C27G C34G U35C C55U cannot be ordered by yeast fitness: ≤ 0.5 for the first, ≤ 0.5 for the second.

U7A U8A G25A C62G and U7A U8A G67C cannot be ordered by yeast fitness: ≤ 0.5 for the first, ≤ 0.5 for the second.

Compared with U7A U8A U35C, U7A U8A U35C C62A is lower in yeast fitness: 0.601 for the first, 0.537 for the second.

Going from U7A U8C A36C G51C to U7A U8C C61U, the yeast fitness rises from ≤ 0.5 to 0.604.

First: U7A U8C G9A U32G A42U
Second: U7A U8C G23A G56C C66G
The yeast fitness of the first is lower: 0.561 for the first, 0.677 for the second.

U7A U8G A14G A36U A43U and U7A U8G C30G cannot be ordered by yeast fitness: ≤ 0.5 for the first, ≤ 0.5 for the second.

First: U7A U8G C30G A70U
Second: U7A U8G C30G G63A
The yeast fitness of the first is higher: 0.518 for the first, ≤ 0.5 for the second.

U7A U8G C34A G58C C62A A69C and U7A U8G G51A A69C cannot be ordered by yeast fitness: ≤ 0.5 for the first, ≤ 0.5 for the second.

U7A U13A A69C and U7A U13A C46G C66U cannot be ordered by yeast fitness: ≤ 0.5 for the first, ≤ 0.5 for the second.

U7A U13A C49A and U7A U13A G23A cannot be ordered by yeast fitness: ≤ 0.5 for the first, ≤ 0.5 for the second.

Going from U7A U13G G41A to U7A U16A, the yeast fitness rises from ≤ 0.5 to 0.743.

U7A U16A C29U C60U C66G G68A and U7A U16C C29U C31A C66G G67U cannot be ordered by yeast fitness: ≤ 0.5 for the first, ≤ 0.5 for the second.

U7A U16C G17A C29U C31A and U7A U16C G17A C29U C31A C66G G67U cannot be ordered by yeast fitness: ≤ 0.5 for the first, ≤ 0.5 for the second.

Compared with U7A U16C G17A C29U C31A U35C C66G G67U, U7A U19A is higher in yeast fitness: ≤ 0.5 for the first, 0.752 for the second.

Compared with U7A U19A A20C A40G, U7A U19A A20C A40G A69U is higher in yeast fitness: ≤ 0.5 for the first, 0.503 for the second.

U7A U19A C27A C30U G41C A43U C49A and U7A U19A C29A cannot be ordered by yeast fitness: ≤ 0.5 for the first, ≤ 0.5 for the second.

First: U7A U19A C49U G56C G63C
Second: U7A U19A U32C
The yeast fitness of the first is lower: ≤ 0.5 for the first, 0.829 for the second.

Compared with U7A U19G C60G, U7A U19G G58A A69C is higher in yeast fitness: ≤ 0.5 for the first, 0.527 for the second.

First: U7A U19G U26C C29G
Second: U7A U26C A40G A43U C49A
The yeast fitness of the first is lower: ≤ 0.5 for the first, 0.622 for the second.

U7A U26C A69U showed a yeast fitness of 0.574.
